# Assay results pooled from the literature.
# Protocols differ between the studies behind these lines.
# Target: Serine/threonine-protein kinase Sgk3 (SGK3, Homo sapiens, UniProt Q96BR1)
# One construct used (Q96BR1 1-496): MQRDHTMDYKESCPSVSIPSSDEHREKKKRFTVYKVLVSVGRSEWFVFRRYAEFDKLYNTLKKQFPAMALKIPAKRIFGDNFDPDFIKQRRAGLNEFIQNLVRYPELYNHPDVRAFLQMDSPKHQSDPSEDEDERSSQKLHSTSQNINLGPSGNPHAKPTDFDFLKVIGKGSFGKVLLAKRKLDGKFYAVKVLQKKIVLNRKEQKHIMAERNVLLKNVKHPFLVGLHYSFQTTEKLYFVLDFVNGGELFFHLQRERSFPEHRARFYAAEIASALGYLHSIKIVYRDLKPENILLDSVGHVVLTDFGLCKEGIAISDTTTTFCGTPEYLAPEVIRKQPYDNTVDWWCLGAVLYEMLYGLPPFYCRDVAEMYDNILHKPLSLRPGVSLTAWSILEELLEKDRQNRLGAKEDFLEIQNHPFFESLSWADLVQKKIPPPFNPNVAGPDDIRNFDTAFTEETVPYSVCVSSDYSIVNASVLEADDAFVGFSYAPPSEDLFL
assay,conditions,remaining binding [%],SMILES
binding,1 µM,89,F[C@@H]1CCN(c2nccc(-c3cnn4ncccc34)n2)C1
"cell-free assay, competition with immobilised ligand",0.1 µM,92,O=C(NCCCC1CCCCC1)c1ccc(CNC(=O)c2cnn(-c3ccccc3)c2C(F)(F)F)cc1
"binding, competition with immobilised ligand",1 µM,100,Nc1ncc2c(n1)-c1c([nH]c3ccc(C#CC4CC4)cc13)CCCC2
"binding, competition with immobilised ligand",1 µM,78,O=C(NCC1CCOCC1)c1n[nH]cc1NC(=O)c1c(F)cccc1F
binding,1 µM,95,COc1ccnn2ncc(-c3ccnc(N(C)C)n3)c12
"binding, competition with immobilised ligand",5 µM,70,FC(F)(F)Oc1cccc(-c2cnc3ccc(-c4ccncc4)nn23)c1
binding,1 µM,97,CN(CCCC(F)(F)F)c1nccc(-c2cnn3ncccc23)n1
"binding, competition with immobilised ligand",1 µM,7.3,Cc1cnc(Nc2ccc(C(=O)N3CCC(N4CCCC4)CC3)cc2)nc1-c1cc2ccccc2s1
"cell-free assay, competition with immobilised ligand",1 µM,80,C[C@H](c1cccc(C#N)c1)n1cc(Cl)cc(C(N)=O)c1=N
"binding, competition with immobilised ligand",1 µM,45,O=C(NCCCN1CCOCC1)c1ccc(Nc2ncc(Cl)c(-c3ccc(Cl)s3)n2)cc1
"cell-free assay, competition with immobilised ligand",1 µM,100,Cc1noc([C@H]2C[C@@H](c3ccc(C(F)(F)F)cc3)CN(C(=O)N3CCS(=O)(=O)C3)C2)n1
"cell-free assay, competition with immobilised ligand",5 µM,100,COc1ncc2cc3ccccc3nc2c1C#N
"cell-free assay, competition with immobilised ligand",1 µM,99,O=C(NCc1ncc(C(F)(F)F)cc1Cl)c1ccc2c(c1)C1(CCS(=O)(=O)CC1)[C@H](C1CC1)N2S(=O)(=O)c1ccc(F)cc1
"binding, competition with immobilised ligand",1 µM,100,COc1cnc(Nc2cccc(S(N)(=O)=O)c2)nc1N1CCN(c2ccccc2)C(=O)C1
"cell-free assay, competition with immobilised ligand",1 µM,100,C[C@@]1(Cc2ccc(C#N)cc2)C(=O)N(c2cc(Cl)cc(Cl)c2)c2ncc(C(=O)NC3(c4nc(C5CCC5)no4)CC3)n21
binding,1 µM,100,N[C@H]1CCN(c2nccc(-c3cnn4ncccc34)n2)C1
"binding, competition with immobilised ligand",10 µM,58,c1cncc(-c2cccc(Nc3nccc(NC4CCCCC4)n3)c2)c1
binding,1 µM,86,CC1CCCN1c1nccc(-c2cnn3ncccc23)n1 (stereo not drawn)
"binding, competition with immobilised ligand",1 µM,29,O=C(NCCCN1CCOCC1)c1ccc(Nc2nccc(-c3cc4ccccc4s3)n2)cc1
binding,1 µM,79,CN(C)c1nccc(-c2cnc3ncccn23)n1
"cell-free assay, competition with immobilised ligand",0.1 µM,90,Cn1cc(Cl)c2c(Oc3c(F)cc(Nc4cc(Cl)nc(N)n4)cc3F)ccnc21
